How the values were obtained:
CYP2D6 [1] = target: T1, CYP2D6 (Homo sapiens, UniProt P10635); assay: Inhibition of human liver microsome CYP2D6 at 0.10 to 50 uM preincubated with NADPH for 0.5 hrs followed by substrate addition by LC-MS/MS method relative to control; format: ADME; details: liver microsomes, dose 0.1-50 µM
[2] = Metabolic stability in mouse liver microsomes assessed as half life; format: ADME, Microsome
[3] = Metabolic stability in human liver microsomes assessed as intrinsic clearance; format: ADME, Microsome; details: read-out: CLH
[4] = Ratio of drug concentration in brain to plasma of MES induced Kunming mouse model of seizure
[5] = Ratio of TD50 for Kunming mouse to ED50 for anticonvulsant activity in Kunming mouse; format: toxicity; details: read-out: Ratio TD50/ED50
In short: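 KM mice given compound orally as a fresh 0.5% CMC-Na suspension (20 mL/kg), tested 1 h later. ED50 from the MES test (protection from hindlimb tonic extension; ear-clip stimulus 160 V). TD50 from the rotarod test as motor impairment. Both from dose–response nonlinear regression with 95% CI.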

[6] = Tmax in Sprague-Dawley rat brain at 6 mg/kg, po measured upto 24 hrs by LC-MS/MS method; format: ADME, organism-based
In short: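 Male SD rats (180–220 g) dosed orally at 2, 6 and 20 mg/kg, handled like the mice: fasting, 5% DMSO/5% Tween 80/saline vehicle, acetonitrile extraction, LC-MS/MS of plasma. In a separate set at 6 mg/kg p.o., blood and brain were sampled together.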

CYP3A4 = CYP3A4 (Homo sapiens, UniProt P08684); assay: Ratio of IC50 for human liver microsome CYP3A4 using midazolam as substrate in absence of NADPH to IC50 for human liver microsome CYP3A4 using midazolam as substrate in presence of NADPH; details: liver microsomes, probe midazolam, read-out: Ratio IC50
In short: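 Human liver microsomes preincubated 0.5 h with 0.10−50 μM compound, with or without NADPH, then CYP-specific probe substrates added (CYP3A4 with midazolam 1′-hydroxylation and with testosterone 6β-hydroxylation). Metabolites quantified by LC−MS/MS; % activity remaining computed against no-compound control. IC50 fitted by Probit model; ratio = IC50(−NADPH)/IC50(+NADPH).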

Cytochrome P450 2C19 = Cytochrome P450 2C19 (Homo sapiens, UniProt P33261); assay: Time dependent inhibition of human liver microsome CYP2C19 preincubated for 0.5 hrs in presence or absence of NADPH followed by substrate addition by LC-MS/MS method; format: ADME, microsomes
In short: (§1)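 Human liver microsomes preincubated 0.5 h with 0.10–50 μM test compound, with or without NADPH, then CYP-specific probe substrate added and incubation continued. Metabolite measured by LC-MS/MS; % activity remaining relative to no-compound control; IC50 fitted by Probit model. For CYP3A4, midazolam 1′-hydroxylation and testosterone 6β-hydroxylation were read separately.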

Cytochrome P450 2C8 = Cytochrome P450 2C8 (Homo sapiens, UniProt P10632); assay: Time dependent inhibition of human liver microsome CYP2C8 preincubated for 0.5 hrs in presence of NADPH followed by substrate addition by LC-MS/MS method; format: ADME, microsomes; in short: as §1
CYP2C9 = CYP2C9 (Homo sapiens, UniProt P11712); assay: Ratio of IC50 for human liver microsome CYP2C9 in absence of NADPH to IC50 for human liver microsome CYP2C9 in presence of NADPH; details: liver microsomes, read-out: Ratio IC50
Mus musculus = assay: Anticonvulsant activity in MES induced Kunming mouse model of seizure at 5 mg/kg, po after 1 hr; format: functional
In short: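 MES test in male KM mice. Compounds freshly suspended in 0.5% CMC-Na and given by gavage at 20 mL/kg; 160 V stimulus through ear clips. Protection scored as absence of hindlimb tonic extension; time course at 0.25, 0.5, 1 and 2 h, otherwise tested at 1 h. ED50 from dose−response by nonlinear regression; Fisher's exact test versus vehicle.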

[7] = target: T2, Potassium voltage-gated channel subfamily KQT member 1 (Homo sapiens, UniProt P51787); assay: Agonist activity at human KCNQ1 channel expressed in CHO cells assessed as shift of half voltage of maximal activation at 0.1 uM by patch clamp method; format: cell-based
T2 sequence (P51787 whole entry): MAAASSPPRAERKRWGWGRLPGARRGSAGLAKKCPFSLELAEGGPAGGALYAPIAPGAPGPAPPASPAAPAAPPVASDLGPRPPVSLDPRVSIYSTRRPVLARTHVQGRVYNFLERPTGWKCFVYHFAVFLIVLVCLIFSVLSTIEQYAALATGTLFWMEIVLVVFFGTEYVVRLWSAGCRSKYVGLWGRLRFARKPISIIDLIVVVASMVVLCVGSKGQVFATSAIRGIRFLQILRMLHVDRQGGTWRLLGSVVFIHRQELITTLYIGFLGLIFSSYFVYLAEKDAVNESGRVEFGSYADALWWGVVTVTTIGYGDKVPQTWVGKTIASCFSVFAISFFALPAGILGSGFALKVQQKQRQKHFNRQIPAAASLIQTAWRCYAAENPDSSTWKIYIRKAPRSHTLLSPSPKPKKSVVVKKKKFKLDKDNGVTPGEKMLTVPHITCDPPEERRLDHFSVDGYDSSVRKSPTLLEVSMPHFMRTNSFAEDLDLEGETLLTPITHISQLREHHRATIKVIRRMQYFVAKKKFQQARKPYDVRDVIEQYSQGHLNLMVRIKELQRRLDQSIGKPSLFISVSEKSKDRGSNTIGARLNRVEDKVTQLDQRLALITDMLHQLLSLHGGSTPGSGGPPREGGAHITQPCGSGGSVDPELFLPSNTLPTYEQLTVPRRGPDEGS
In short: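 Whole-cell patch clamp at room temperature on CHO cells (DMEM/F12, 10% FBS) transiently co-transfected with EGFP and hKCNQ1, rKCNQ2, rKCNQ3 A278T, hKCNQ4 or hKCNQ5; KCNQ2/3 at 1:1 cDNA ratio. Pipette solution 145 mM KCl, 5 mM MgATP, pH 7.3; bath 140 mM NaCl, 5 mM KCl, pH 7.4, under perfusion. V1/2 from Boltzmann fits; I/I0 is current amplitude with versus without compound; n = 4−6.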

[8] = AUC(0 to t) in Sprague-Dawley rat at 20 mg/kg, po measured upto 24 hrs by LC-MS/MS method; format: ADME, organism-based; design: dose 20 mg/kg, time < 24 hrs, route po; details: in vivo
In short: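 Male SD rats (180−220 g) dosed orally at 2, 6 or 20 mg/kg in escalating fashion, handled as in the mouse study: 12 h fast, acetonitrile extraction of plasma, LC−MS/MS quantification. AUC0−t by trapezoidal method to the last measurable concentration.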

CYP2C8 = CYP2C8 (Homo sapiens, UniProt P10632); assay: Inhibition of human liver microsome CYP2C8 at 0.10 to 50 uM preincubated with NADPH for 0.5 hrs followed by substrate addition by LC-MS/MS method relative to control; format: ADME; details: liver microsomes, dose 0.1-50 µM
CYP2D6 [9] = target: T1, CYP2D6; assay: Ratio of IC50 for human liver microsome CYP2D6 in absence of NADPH to IC50 for human liver microsome CYP2D6 in presence of NADPH; details: liver microsomes, read-out: Ratio IC50

T1 sequence (P10635 whole entry): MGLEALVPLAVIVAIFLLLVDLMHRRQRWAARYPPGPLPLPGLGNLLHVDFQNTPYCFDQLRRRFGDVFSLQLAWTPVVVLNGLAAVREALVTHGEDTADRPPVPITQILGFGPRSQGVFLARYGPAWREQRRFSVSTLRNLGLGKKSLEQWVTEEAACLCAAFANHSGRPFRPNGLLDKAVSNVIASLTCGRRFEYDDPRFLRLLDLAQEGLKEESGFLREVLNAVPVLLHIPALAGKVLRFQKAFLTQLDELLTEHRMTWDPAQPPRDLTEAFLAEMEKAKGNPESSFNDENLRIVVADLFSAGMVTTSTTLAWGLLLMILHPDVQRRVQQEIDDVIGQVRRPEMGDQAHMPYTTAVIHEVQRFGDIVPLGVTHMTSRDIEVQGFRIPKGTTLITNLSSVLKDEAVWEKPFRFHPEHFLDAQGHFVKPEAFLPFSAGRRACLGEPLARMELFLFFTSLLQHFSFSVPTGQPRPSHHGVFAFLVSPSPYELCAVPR
Sequence of Cytochrome P450 2C8 (P10632 whole entry): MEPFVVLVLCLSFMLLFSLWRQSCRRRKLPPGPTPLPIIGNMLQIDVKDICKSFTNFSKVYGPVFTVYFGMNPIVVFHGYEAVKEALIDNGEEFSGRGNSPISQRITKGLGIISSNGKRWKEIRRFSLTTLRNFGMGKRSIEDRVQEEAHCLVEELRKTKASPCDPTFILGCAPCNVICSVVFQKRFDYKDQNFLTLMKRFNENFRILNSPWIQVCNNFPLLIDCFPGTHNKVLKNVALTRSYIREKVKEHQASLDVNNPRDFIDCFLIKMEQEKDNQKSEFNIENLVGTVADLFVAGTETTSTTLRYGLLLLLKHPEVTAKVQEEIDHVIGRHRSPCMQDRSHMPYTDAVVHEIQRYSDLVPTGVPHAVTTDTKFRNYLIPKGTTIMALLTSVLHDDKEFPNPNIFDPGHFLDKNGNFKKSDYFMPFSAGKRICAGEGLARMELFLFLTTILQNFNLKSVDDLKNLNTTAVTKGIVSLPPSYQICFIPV
Sequence of CYP2C8 (P10632 whole entry): as above
Sequence of CYP3A4 (P08684 whole entry): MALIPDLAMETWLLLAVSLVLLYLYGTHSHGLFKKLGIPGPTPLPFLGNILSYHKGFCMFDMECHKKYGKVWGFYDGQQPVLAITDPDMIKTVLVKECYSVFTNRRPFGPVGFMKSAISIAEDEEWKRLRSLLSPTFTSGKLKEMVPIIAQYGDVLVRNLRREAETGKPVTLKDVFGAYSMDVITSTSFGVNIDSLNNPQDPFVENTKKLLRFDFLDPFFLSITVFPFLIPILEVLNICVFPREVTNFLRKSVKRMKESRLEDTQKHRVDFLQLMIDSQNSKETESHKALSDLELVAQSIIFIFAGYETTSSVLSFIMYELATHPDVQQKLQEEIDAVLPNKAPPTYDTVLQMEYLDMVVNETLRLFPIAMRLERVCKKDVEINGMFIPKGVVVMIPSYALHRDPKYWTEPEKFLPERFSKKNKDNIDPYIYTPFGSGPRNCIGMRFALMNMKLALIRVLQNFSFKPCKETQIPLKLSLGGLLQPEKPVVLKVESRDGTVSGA
Sequence of CYP2C9 (P11712 whole entry): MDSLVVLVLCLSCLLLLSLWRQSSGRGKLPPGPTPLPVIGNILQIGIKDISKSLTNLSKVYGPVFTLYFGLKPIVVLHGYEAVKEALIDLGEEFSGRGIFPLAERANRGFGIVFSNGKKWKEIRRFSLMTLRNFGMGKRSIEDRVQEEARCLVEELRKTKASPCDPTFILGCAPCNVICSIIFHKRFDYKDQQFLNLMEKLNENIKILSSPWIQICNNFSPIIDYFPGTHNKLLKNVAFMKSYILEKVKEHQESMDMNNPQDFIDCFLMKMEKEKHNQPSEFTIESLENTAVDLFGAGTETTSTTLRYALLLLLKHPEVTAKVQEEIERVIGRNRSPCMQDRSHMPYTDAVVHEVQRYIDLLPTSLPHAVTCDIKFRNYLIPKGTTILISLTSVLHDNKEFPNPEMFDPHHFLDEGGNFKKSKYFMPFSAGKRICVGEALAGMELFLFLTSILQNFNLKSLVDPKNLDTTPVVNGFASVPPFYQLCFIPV
Sequence of Cytochrome P450 2C19 (P33261 whole entry): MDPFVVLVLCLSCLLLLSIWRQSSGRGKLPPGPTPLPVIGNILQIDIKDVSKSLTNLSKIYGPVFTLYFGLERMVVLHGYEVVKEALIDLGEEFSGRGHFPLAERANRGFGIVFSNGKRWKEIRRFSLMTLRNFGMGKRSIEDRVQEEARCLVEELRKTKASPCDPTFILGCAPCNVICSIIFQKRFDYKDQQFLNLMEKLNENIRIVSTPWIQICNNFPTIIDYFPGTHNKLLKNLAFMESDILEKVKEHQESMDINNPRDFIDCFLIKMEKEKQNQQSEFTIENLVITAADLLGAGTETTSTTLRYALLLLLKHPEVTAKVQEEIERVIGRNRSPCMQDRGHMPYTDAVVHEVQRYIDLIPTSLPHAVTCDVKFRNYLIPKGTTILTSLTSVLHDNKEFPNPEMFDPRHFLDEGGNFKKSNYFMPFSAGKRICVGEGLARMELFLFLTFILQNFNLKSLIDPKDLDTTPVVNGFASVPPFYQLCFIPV

C#CCN(Cc1ccc(F)cc1)c1cc(C)c(NC(=O)OC)c(C)c1
inhibition at 0.5 h, up to 50 µM (CYP2D6 [1]): < 25% | half-life [2]: 12.5 min | CLint scaled [3]: 62.7 mL/min/kg | Kp [4]: 1.4 | selectivity ratio [5]: 43.2 | Tmax [6]: 15 min | IC50 shift (CYP3A4): < 1.5 | IC50 (Cytochrome P450 2C19): > 50 µM | IC50 (Cytochrome P450 2C8): 35.2 µM | IC50 shift (CYP2C9): < 1.5 | Activity (Mus musculus): 100% | Activity [7]: -5.47 mV | AUC(0-t) at 24 h [8]: 1920 ng·h/mL | inhibition at 0.5 h, up to 50 µM (CYP2C8): < 25% | IC50 shift (CYP2D6 [9]): < 1.5

Source: ChEMBL document CHEMBL5149984, “Discovery of HN37 as a Potent and Chemically Stable Antiepileptic Drug Candidate” (J Med Chem, 2021)
